# ChEMBL document CHEMBL1123529, “Analogues of substance P. Peptides containing D-amino acid residues in various positions of substance P and displaying agonist or receptor selective antagonist effects” (1986)
# Values joined by “and” are separate entries in the source; they are usually repeats but may differ in a detail not shown here. Equal entries are not always repeated.
# Key:
# [1] = molecular target: Substance-P receptor (Cavia porcellus) (UniProt P30547); assay: Evaluated in vitro for percent agonist activity in guinea pig ileum (substance P receptor); assay type: functional, tissue-based
# Sequence of Substance-P receptor (Cavia porcellus) (P30547 whole entry): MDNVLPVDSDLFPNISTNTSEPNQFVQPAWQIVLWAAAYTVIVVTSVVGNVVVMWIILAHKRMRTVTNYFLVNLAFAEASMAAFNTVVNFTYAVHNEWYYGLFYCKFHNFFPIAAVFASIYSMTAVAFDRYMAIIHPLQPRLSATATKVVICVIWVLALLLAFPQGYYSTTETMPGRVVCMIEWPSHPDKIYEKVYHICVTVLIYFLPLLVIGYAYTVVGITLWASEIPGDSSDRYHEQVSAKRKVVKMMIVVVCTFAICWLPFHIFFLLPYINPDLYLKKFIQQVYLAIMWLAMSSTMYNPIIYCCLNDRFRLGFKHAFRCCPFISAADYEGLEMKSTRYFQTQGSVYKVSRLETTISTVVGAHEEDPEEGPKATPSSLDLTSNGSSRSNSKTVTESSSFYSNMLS
# [2] = In vitro antagonistic activity against Substance P on guinea pig ileum at concentration of 10 uM.; assay type: functional, Cavia porcellus
# Method in brief: (§1)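 Dose-response curves used a 3-min cycle with 1-min contact and washout, with SP or SP(6-11)-hexapeptide as agonist. Dose ratio is the agonist EC50 with antagonist divided by the EC50 alone. At least two preparations per compound; ratios under 2 were considered insignificant.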
# [3] = In vitro antagonistic activity against Substance P(6-11) in guinea pig ileum at concentration of 10 uM.; assay type: functional, Cavia porcellus; method in brief: as §1
# [4] = molecular target: Substance-P receptor (Cavia porcellus) (UniProt P30547); assay: Antagonistic activity against Substance P(6-11) receptor in guinea pig ileum at concentration of 5 uM.; assay type: functional, tissue-based
# Method in brief: (§2)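 Distal ileum from Dunkin-Hartley guinea pigs (300-350 g, both sexes) in a Krebs organ bath at 37 °C, gassed with 95% O2/5% CO2. Agonist (SP or SP(6-11)) dose-response curves run on a 3-min cycle with 1-min contact, with and without antagonist. Dose ratio = agonist EC50 with antagonist / EC50 alone. At least two preparations per compound; ratios below 2 taken as insignificant.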
# [5] = molecular target: Substance-P receptor (Cavia porcellus) (UniProt P30547); assay: Antagonistic activity against Substance P receptor in guinea pig ileum at concentration of 5 uM.; assay type: functional, tissue-based; method in brief: as §2
SP [1],SMILES,Activity [2],Activity [3],further results
< 0.0001%,COC(=O)[C@@H](CCSC)NC(=O)C(Cc1ccccc1)NC(=O)C(Cc1ccccc1)NC(=O)C(Cc1ccccc1)NC(=O)C(Cc1ccccc1)NC(=O)[C@H](CCC(N)=O)NC(=O)[C@H](CCC(N)=O)NC(=O)[C@@H]1CCCN1C(=O)[C@H](CCCCNC(=O)OCc1ccccc1)NC(=O)[C@@H]1CCCN1C(=O)[C@H](CCCN=C(N)N)NC(=O)OCc1ccccc1 (stereo in doubt),<2 dose ratio,<2 dose ratio,
,COC(=O)[C@@H](CCSC)NC(=O)[C@H](CC(C)C)NC(=O)[C@@H](Cc1c[nH]c2ccccc12)NC(=O)[C@@H](Cc1c[nH]c2ccccc12)NC(=O)[C@@H](Cc1c[nH]c2ccccc12)NC(=O)[C@H](CCC(N)=O)NC(=O)[C@H](CCC(N)=O)NC(=O)[C@@H]1CCCN1C(=O)[C@H](CCCCN)NC(=O)[C@@H]1CCCN1C(=O)[C@@H](N)CCCN=C(N)N,3.9 dose ratio and 7.2 dose ratio,9.9 dose ratio,
0.005%,COC(=O)[C@@H](CCSC)NC(=O)[C@H](CC(C)C)NC(=O)CNC(=O)[C@H](Cc1ccccc1)NC(=O)[C@H](Cc1ccccc1)NC(=O)[C@@H](NC(=O)[C@H](NC(=O)[C@@H]1CCCN1C(=O)[C@H](CCCCN)NC(=O)[C@@H]1CCCN1C(=O)[C@@H](N)CCCN=C(N)N)C(C)C)C(C)C,,,
,COC(=O)[C@H](CCSC)NC(=O)[C@H](CC(C)C)NC(=O)CNC(=O)[C@H](Cc1ccccc1)NC(=O)[C@H](Cc1ccccc1)NC(=O)[C@H](NC(=O)[C@H](NC(=O)[C@@H]1CCCN1C(=O)[C@H](CCCCNC(=O)OCc1ccccc1)NC(=O)[C@@H]1CCCN1C(=O)[C@H](CCCN=C(N)N)NC(=O)OCc1ccccc1)C(C)C)C(C)C,<2 dose ratio,<2 dose ratio,
,COC(=O)[C@H](CCSC)NC(=O)[C@H](CC(C)C)NC(=O)CNC(=O)[C@H](Cc1ccccc1)NC(=O)[C@H](Cc1ccccc1)NC(=O)[C@@H](Cc1ccccc1)NC(=O)[C@@H](Cc1ccccc1)NC(=O)[C@@H]1CCCN1C(=O)[C@H](CCCCNC(=O)OCc1ccccc1)NC(=O)[C@@H]1CCCN1C(=O)[C@H](CCCN=C(N)N)NC(=O)OCc1ccccc1,<2 dose ratio,<2 dose ratio,
63%,CSCC[C@H](NC(=O)[C@H](CC(C)C)NC(=O)CNC(=O)[C@H](Cc1ccccc1)NC(=O)[C@H](Cc1ccccc1)NC(=O)[C@H](CCC(N)=O)NC(=O)[C@H](CCC(N)=O)NC(=O)C1CCCN1C(=O)[C@H](CCCCNC(=O)OCc1ccccc1)NC(=O)C1CCCN1C(=O)[C@H](CCCN=C(N)N)NC(=O)OCc1ccccc1)C(=O)O (stereo in doubt),,,
,CSCC[C@@H](NC(=O)[C@H](CC(C)C)NC(=O)[C@@H](Cc1c[nH]c2ccccc12)NC(=O)[C@@H](Cc1c[nH]c2ccccc12)NC(=O)[C@@H](Cc1c[nH]c2ccccc12)NC(=O)[C@H](CCC(N)=O)NC(=O)[C@H](CCC(N)=O)NC(=O)[C@@H]1CCCN1C(=O)[C@H](CCCCNC(=O)OCc1ccccc1)NC(=O)[C@@H]1CCCN1C(=O)[C@H](CCCN=C(N)N)NC(=O)OCc1ccccc1)C(=O)O,<2 dose ratio,,
,CSCC[C@H](NC(=O)[C@H](CC(C)C)NC(=O)CNC(=O)[C@H](Cc1ccccc1)NC(=O)[C@H](Cc1ccccc1)NC(=O)[C@H](NC(=O)[C@H](NC(=O)[C@@H]1CCCN1C(=O)[C@H](CCCCNC(=O)OCc1ccccc1)NC(=O)[C@@H]1CCCN1C(=O)[C@H](CCCN=C(N)N)NC(=O)OCc1ccccc1)C(C)C)C(C)C)C(=O)O,<2 dose ratio,<2 dose ratio,
6.4%,CSCC[C@@H](NC(=O)[C@H](CC(C)C)NC(=O)CNC(=O)[C@H](Cc1ccccc1)NC(=O)[C@H](Cc1ccccc1)NC(=O)[C@@H](NC(=O)[C@H](NC(=O)[C@@H]1CCCN1C(=O)[C@H](CCCCN)NC(=O)[C@@H]1CCCN1C(=O)[C@@H](N)CCCN=C(N)N)C(C)C)C(C)C)C(=O)O,,,
,COC(=O)[C@H](CCSC)NC(=O)[C@H](CC(C)C)NC(=O)CNC(=O)[C@H](Cc1ccccc1)NC(=O)[C@H](Cc1ccccc1)NC(=O)[C@@H](Cc1ccccc1)NC(=O)[C@@H](Cc1ccccc1)NC(=O)[C@@H]1CCCN1C(=O)[C@H](CCCCN)NC(=O)[C@@H]1CCCN1C(=O)[C@@H](N)CCCN=C(N)N,<2 dose ratio,<2 dose ratio,
< 0.0001%,COC(=O)[C@@H](CCSC)NC(=O)[C@H](CC(C)C)NC(=O)CNC(=O)[C@H]1CCCN1C(=O)[C@H]1CCCN1C(=O)[C@H](CCC(N)=O)NC(=O)[C@H](CCC(N)=O)NC(=O)[C@@H]1CCCN1C(=O)[C@H](CCCCNC(=O)OCc1ccccc1)NC(=O)[C@@H]1CCCN1C(=O)[C@H](CCCN=C(N)N)NC(=O)OCc1ccccc1,<2 dose ratio,<2 dose ratio,
0.066%,COC(=O)[C@@H](CCSC)NC(=O)[C@H](CC(C)C)NC(=O)CNC(=O)[C@H](Cc1ccccc1)NC(=O)[C@H](Cc1ccccc1)NC(=O)[C@@H]1CCCN1C(=O)[C@H]1CCCN1C(=O)[C@@H]1CCCN1C(=O)[C@H](CCCCN)NC(=O)[C@@H]1CCCN1C(=O)[C@@H](N)CCCN=C(N)N,,,
< 0.0001%,COC(=O)[C@@H](CCSC)NC(=O)[C@H](CC(C)C)NC(=O)CNC(=O)[C@@H](NC(=O)[C@H](NC(=O)[C@H](CCC(N)=O)NC(=O)[C@H](CCC(N)=O)NC(=O)[C@@H]1CCCN1C(=O)[C@H](CCCCNC(=O)OCc1ccccc1)NC(=O)[C@@H]1CCCN1C(=O)[C@H](CCCN=C(N)N)NC(=O)OCc1ccccc1)C(C)C)C(C)C,,,
15%,CSCC[C@H](NC(=O)[C@H](CC(C)C)NC(=O)CNC(=O)[C@H](Cc1ccccc1)NC(=O)[C@H](Cc1ccccc1)NC(=O)[C@H](CCC(N)=O)NC(=O)[C@H](CCC(N)=O)NC(=O)C1CCCN1C(=O)[C@H](CCCCN)NC(=O)C1CCCN1C(=O)[C@@H](N)CCCN=C(N)N)C(N)=O (stereo in doubt),,,
,COC(=O)[C@@H](CCSC)NC(=O)[C@H](CC(C)C)NC(=O)CNC(=O)[C@H](NC(=O)[C@H](NC(=O)[C@H](CCC(N)=O)NC(=O)[C@H](CCC(N)=O)NC(=O)[C@@H]1CCCN1C(=O)[C@H](CCCCNC(=O)OCc1ccccc1)NC(=O)[C@@H]1CCCN1C(=O)[C@H](CCCN=C(N)N)NC(=O)OCc1ccccc1)C(C)C)C(C)C,<2 dose ratio,<2 dose ratio,
,COC(=O)[C@@H](CCSC)NC(=O)[C@H](CC(C)C)NC(=O)[C@@H](Cc1c[nH]c2ccccc12)NC(=O)[C@@H](Cc1c[nH]c2ccccc12)NC(=O)[C@@H](Cc1c[nH]c2ccccc12)NC(=O)[C@H](CCC(N)=O)NC(=O)[C@H](CCC(N)=O)NC(=O)[C@@H]1CCCN1C(=O)[C@H](CCCCNC(=O)OCc1ccccc1)NC(=O)[C@@H]1CCCN1C(=O)[C@@H](N)CCCN=C(N)N,10 dose ratio,5.6 dose ratio,
0%,COC(=O)[C@@H](CCSC)NC(=O)[C@H](CC(C)C)NC(=O)CNC(=O)[C@H](Cc1ccccc1)NC(=O)[C@H](Cc1ccccc1)NC(=O)[C@H](Cc1ccccc1)NC(=O)[C@@H](Cc1ccccc1)NC(=O)[C@@H]1CCCN1C(=O)[C@H](CCCCN)NC(=O)[C@@H]1CCCN1C(=O)[C@@H](N)CCCN=C(N)N,,,
,COC(=O)[C@@H](CCSC)NC(=O)[C@H](CC(C)C)NC(=O)[C@@H](Cc1c[nH]c2ccccc12)NC(=O)[C@@H](Cc1c[nH]c2ccccc12)NC(=O)[C@@H](Cc1c[nH]c2ccccc12)NC(=O)[C@H](CCC(N)=O)NC(=O)[C@H](CCC(N)=O)NC(=O)[C@@H]1CCCN1C(=O)[C@H](CCCCNC(=O)OCc1ccccc1)NC(=O)[C@@H]1CCCN1C(=O)[C@H](CCCN=C(N)N)NC(=O)OCc1ccccc1,<2 dose ratio,<2 dose ratio,
7%,COC(=O)[C@H](CCSC)NC(=O)[C@H](CC(C)C)NC(=O)CNC(=O)[C@H](Cc1ccccc1)NC(=O)[C@H](Cc1ccccc1)NC(=O)[C@H](CCC(N)=O)NC(=O)[C@H](CCC(N)=O)NC(=O)C1CCCN1C(=O)[C@H](CCCCNC(=O)OCc1ccccc1)NC(=O)C1CCCN1C(=O)[C@H](CCCN=C(N)N)NC(=O)OCc1ccccc1 (stereo in doubt),,,
< 0.0001%,COC(=O)[C@@H](CCSC)NC(=O)[C@H](CC(C)C)NC(=O)CNC(=O)[C@H](Cc1ccccc1)NC(=O)[C@H](Cc1ccccc1)NC(=O)[C@H](Cc1ccccc1)NC(=O)[C@@H](Cc1ccccc1)NC(=O)[C@@H]1CCCN1C(=O)[C@H](CCCCNC(=O)OCc1ccccc1)NC(=O)[C@@H]1CCCN1C(=O)[C@H](CCCN=C(N)N)NC(=O)OCc1ccccc1,,,
0%,COC(=O)[C@H](CCSC)NC(=O)[C@H](Cc1c[nH]c2ccccc12)NC(=O)[C@@H](Cc1c[nH]c2ccccc12)NC(=O)[C@H](Cc1ccccc1)NC(=O)[C@H](Cc1ccccc1)NC(=O)[C@H](CCC(N)=O)NC(=O)[C@H](CCC(N)=O)NC(=O)[C@@H]1CCCN1C(=O)[C@H](CCCCNC(=O)OCc1ccccc1)NC(=O)[C@@H]1CCCN1C(=O)[C@H](CCCN=C(N)N)NC(=O)OCc1ccccc1,,,Activity [4]: < 2 dose ratio; Activity [5]: < 2 dose ratio
< 0.0001%,CSCC[C@@H](NC(=O)[C@H](CC(C)C)NC(=O)CNC(=O)[C@H](Cc1ccccc1)NC(=O)[C@H](Cc1ccccc1)NC(=O)[C@@H](NC(=O)[C@H](NC(=O)[C@@H]1CCCN1C(=O)[C@H](CCCCNC(=O)OCc1ccccc1)NC(=O)[C@@H]1CCCN1C(=O)[C@H](CCCN=C(N)N)NC(=O)OCc1ccccc1)C(C)C)C(C)C)C(=O)O,,,
